pEC50: −log10 of the molar value.
Legend:
[1] = target: T1, Polyunsaturated fatty acid 5-lipoxygenase (Homo sapiens, UniProt P09917); experiment: In vitro inhibition of ionophore stimulated LTB4 release from human peripheral blood leukocytes.; type: functional
T1 sequence (P09917 whole entry): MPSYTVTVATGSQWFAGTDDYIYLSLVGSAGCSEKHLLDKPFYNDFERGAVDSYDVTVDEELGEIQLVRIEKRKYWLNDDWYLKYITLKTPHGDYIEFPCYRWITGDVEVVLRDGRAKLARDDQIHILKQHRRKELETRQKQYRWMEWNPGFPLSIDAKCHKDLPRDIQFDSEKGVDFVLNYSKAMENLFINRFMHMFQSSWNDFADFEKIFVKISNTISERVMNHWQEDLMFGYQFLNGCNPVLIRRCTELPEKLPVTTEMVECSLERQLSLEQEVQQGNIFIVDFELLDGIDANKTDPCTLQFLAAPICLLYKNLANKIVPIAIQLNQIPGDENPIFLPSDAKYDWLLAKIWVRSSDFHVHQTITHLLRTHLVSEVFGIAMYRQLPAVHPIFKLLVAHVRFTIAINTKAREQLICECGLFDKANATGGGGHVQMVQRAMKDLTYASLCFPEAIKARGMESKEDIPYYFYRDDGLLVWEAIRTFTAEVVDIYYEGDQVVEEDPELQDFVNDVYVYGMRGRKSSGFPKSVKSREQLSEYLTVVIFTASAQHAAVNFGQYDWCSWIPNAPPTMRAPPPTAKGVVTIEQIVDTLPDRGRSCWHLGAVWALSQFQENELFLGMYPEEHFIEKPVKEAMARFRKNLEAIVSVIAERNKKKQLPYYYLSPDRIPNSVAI
How it was run: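 Leukocytes from pooled human venous blood were isolated by plasmagel sedimentation and erythrocyte lysis, then set to 1×10^6 cells/mL in modified Eagle MEM. Cells were preincubated 5 min at 37 °C with DMSO vehicle or compound, then stimulated 5 min at 37 °C with A23187 (5 µL of 0.1 mM). Reaction stopped on ice with cold Ca-free PBS; supernatant LTB4 measured by [3H]RIA.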

Mus musculus [2] = experiment: In vivo 5-Lipoxygenase inhibitory activity by using mouse zymosan peritonitis model; inactive; type: functional, organism-based
How it was run: (§1)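 CD-1 mice (18–25 g) received compound orally in 0.5% methyl cellulose, then 3 mg zymosan-A in 0.5 mL 0.9% saline ip 1 h later. Samples were held on ice ≥30 min and spun at 28000g for 15 min at 4 °C. Supernatants were dried under nitrogen and stored at −70 °C. LTC4 measured by [3H]RIA on a 1:20 dilution.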

[3] = target: T1, Polyunsaturated fatty acid 5-lipoxygenase; experiment: In vitro effective concentration required to inhibit ionophore stimulated-human peripheral blood leukocytes; inactive; type: functional
Mus musculus [4] = experiment: In vivo 5-Lipoxygenase inhibitory activity by using mouse zymosan peritonitis model; type: functional, organism-based; how it was run: as §1

| pEC50 [1] | EC50 (Mus musculus [2]) | EC50 [3] | EC50 (Mus musculus [4]) | Compound |
| --- | --- | --- | --- | --- |
| 6.80 | Not Active | – | – | CC(C)c1ccc2nc(SCCNC(=O)N(C)O)sc2c1 |
| 7.41 | – | – | – | CN(O)C(=O)CCSc1nc2ccccc2s1 |
| 4.61 | Not Active | – | – | O=C(NO)NCCSc1nc2cc(Cl)ccc2s1 |
| 7.15 | – | – | – | CN(O)C(=O)CSc1nc2ccccc2s1 |
| 7.15 | Not Active | – | – | CC(C)N(O)C(=O)NCCCSc1nc2ccccc2s1 |
| – | Not Active | Not Active | – | CNC(=O)NCCSc1nc2ccccc2s1 |
| – | – | Not Active | – | CNC(=O)CCSc1nc2ccccc2s1 |
| 6.89 | – | – | – | CN(O)C(=O)/C=C/Sc1nc2ccccc2s1 |
| 6.41 | Not Active | – | – | CCOc1ccc2nc(SCCNC(=O)N(O)C(C)C)sc2c1 |
| – | Not Active | Not Active | – | CON(C)C(=O)NCCSc1nc2ccccc2s1 |
| – | Not Active | Not Active | – | CONC(=O)NCCSc1nc2ccccc2s1 |
| 5.97 | – | – | 65.9 mg/kg | CN(O)C(=O)NCSc1nc2ccccc2s1 |
| 7.15 | Not Active | – | – | CC(C)N(O)C(=O)NCCSc1nc2cc(Cl)ccc2s1 |
| 7.70 | – | – | – | CN(O)C(=O)CCSc1nc2cc(Cl)ccc2s1 |
| 6.28 | Not Active | – | – | CN(O)C(=O)NCCSc1nc2cccc(Cl)c2s1 |
| 6.89 | Not Active | – | – | CC(C)N(O)C(=O)NCCSc1nc2ccccc2s1 |
| 7.70 | – | – | 23.1 mg/kg | CN(O)C(=O)NCCSc1nc2cc(Cl)ccc2s1 |
| 5.28 | Not Active | – | – | O=C(NO)NCCSc1nc2ccccc2s1 |
| 7.05 | – | – | 41 mg/kg | CN(O)C(=O)NCCSc1nc2ccccc2s1 |
| 5.49 | Not Active | – | – | CN(O)C(=O)NCCSc1nc2cc(C(F)(F)F)ccc2s1 |
| 6.96 | Not Active | – | – | CCOc1ccc2nc(SCCNC(=O)N(C)O)sc2c1 |
| 7.35 | – | – | 23 mg/kg | CN(O)C(=O)NCCCSc1nc2ccccc2s1 |
| – | – | – | 8.5 mg/kg | NC1=NN(c2cccc(C(F)(F)F)c2)CC1 [BW-755C] |
| 7.15 | – | – | 44.5 mg/kg | COc1ccc(-n2nc(CCC(=O)N(C)O)cc2-c2ccc(Cl)cc2)cc1 [TEPOXALIN] |
| – | – | – | 1.6 mg/kg | CC(c1cc2ccccc2s1)N(O)C(N)=O (stereo not drawn) [ZILEUTON] |

From ChEMBL document CHEMBL1125535, “Benzothiazole hydroxy ureas as inhibitors of 5-lipoxygenase: use of the hydroxyurea moiety as a replacement for hydroxamic acid” (J Med Chem, 1992)
